# Screening results (PubChem BioAssay)
# A selection: hits, their analogues and other compounds. The true share with any hit is near 2.4%.
# Scp-1 inhibitor: blocks human Scp-1 phosphatase activity; AID 493091; Recombinant Scp1, phosphopeptide, malachite green phosphate absorbance; 0.88% of 340,000 active; inhibition, % at 20 µM; Q9GZU7;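 active = inhibition above about 50% at 20 µM, limit read from the data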
#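 Material – SCP-1 phosphatase catalytic domain, residues 76-261 · Buffer or medium – Acidic Tris acetate buffer with magnesium and detergent · Also added – Phospho 17-mer peptide substrate · Compound – single 20 µM dose, 1% DMSO · Times – 45 min room-temperature reaction, 5 min colour, 30 min stabiliser · Technique – Phosphate-binding colour reagent, absorbance read at 630 nm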
# LMPTP inh: LMPTP (human) inhibition; recombinant LMPTP-A, OMFP fluorogenic substrate, fluorescence intensity; P24666; 0.22% of 360,000 active; AID 651560; inhibition, % at 20 µM;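 active = compounds that cut the enzyme signal by at least half of the control window in the single-dose screen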
#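 test system = LMPTP-A | amount = 0.625 nM LMPTP-A final | reagent = fluorogenic phosphatase substrate OMFP at 400 µM final | incubation = 50 min at room temperature | benchmarks = no-enzyme low control, uninhibited high control | medium = Bis-Tris pH 6.0, DTT, detergent | signal = fluorescence intensity of OMFP turnover product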
# DNMT1 block: DNMT1 (human) enzyme inhibition | P26358 | DNMT1 molecular beacon, Hinp1I cleavage, fluorescence | inhibition (reported as % activation of signal), % at 10 µM | 0.83% of 360,000 active | AID 588458; in the data active = inhibition above about 50%
# STEP block: blocks human striatal-enriched tyrosine phosphatase | recombinant STEP, OMFP fluorogenic substrate, fluorescence | inhibition, % at 20 µM | 0.25% of 360,000 active;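 active = inhibition at 20 µM, scaled per plate between control wells, above about 37%, limit read from the data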
#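 Assay system: isolated STEP enzyme / Timing: 20 min at room temperature, dark / Doses: 20 µM, 1% DMSO / Technique: fluorescence intensity, excitation 480 nm, emission 540 nm / Reagent: fluorogenic phosphatase substrate OMFP at 25 µM final / Measure: percent inhibition scaled to no-enzyme and uninhibited-enzyme controls, plate-pattern corrected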
# SUMO1-SIM PPI: alters human SUMO1 binding to SIM partners; inhibition, % at 20 µM; SUMO1 binding to a labelled peptide, TR-FRET, 1 h; 0.33% of 360,000 active; in the data active = inhibition above about 37%
# NadD inh: blocks S. aureus nicotinate mononucleotide adenylyltransferase | AID 602399 | purified NadD enzyme, colorimetric absorbance read-out | 0.78% of 360,000 active | inhibition, % at 20 µM; in the data active = inhibition above about 26%
# Scp1 confirm: Scp-1 (human) inhibition, single-dose confirmed; shares compounds with Scp-1 inhibitor; recombinant SCP-1 catalytic domain, phosphate release, malachite green absorbance; inhibition, % at 20 µM; 61% of 2,500 active
# MG interference: colorimetric interference in Scp-1 counter-screen; shares compounds with Scp-1 inhibitor; apparent inhibition (interference), % at 20 µM; AID 540313; 2,500 tested, under 10 active; Colorimetric interference counterscreen, malachite green absorbance 630 nm;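 also: compounds added after enzyme reaction finished so only phosphate colour detection is probed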
# Scp-1 Tm shift: validation of human Scp-1 inhibitors by thermal shift binding | Recombinant SCP1, Sypro Orange thermal shift Tm | shares compounds with Scp-1 inhibitor | 25% of 1,500 active | thermal shift relative to vanadate control, % at 40 µM;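 active = substances whose mean melting-temperature shift, as a percentage of the reference inhibitor's shift, reaches about 5.3%, limit read from the data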
# A number is an active result; – = inactive; · = not tested or not shown; ! = not active in a repeat.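 The calls were made as follows, unless noted: active = inhibition of at least 30% at 20 µM; inactive = the rest.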
SMILES,Scp-1 inhibitor,LMPTP inh,DNMT1 block,STEP block,SUMO1-SIM PPI,NadD inh,Scp1 confirm,MG interference,Scp-1 Tm shift
CC1CCCN(c2nc3c(c(=O)[nH]c(=O)n3C)n2Cc2ccccc2Cl)C1 (centres undefined),–,–,–,–,–,–,·,·,·
Cc1ccccc1/C=C/c1cccc[n+]1C,93,–,–,–,–,–,–,–,·
COc1cc2sc3ccc(C#Cc4ccccn4)cc3c(=O)c2cc1OC,50,–,–,–,–,–,–,–,·
CCOC(=O)C1=C(C)NC(SC)=NC1c1ccc(OC)cc1 (centres undefined),–,–,–,–,–,–,·,·,·
C[n+]1ccccc1/C=C/c1ccc(F)c(F)c1,102,–,–,–,–,–,–,–,·
COc1cccc(C2C(=O)c3ccccc3C2=O)c1,–,–,–,–,–,–,·,·,·
CC(C)c1ccc(NC(=O)c2cc([N+](=O)[O-])ccc2N2CCOCC2)cc1,55.0,–,–,–,–,–,–,–,·
COc1ccc(OC)c(C2CC(=O)c3c([nH]c(C(=O)OCC4CCCO4)c3C)C2)c1 (centres undefined),–,–,–,–,–,–,·,·,·
CC(=O)Nc1ccc(NC(=O)CCc2nc3sc4c(c3c(=O)[nH]2)CCCC4)cc1,–,–,–,–,–,–,·,·,·
O=C(Cc1ccccc1)N/N=C/c1ccc(OCC(=O)Nc2ccccc2)cc1,82.4,–,–,–,–,–,44.4,–,–
CC1C(=O)Nc2ccc(S(=O)(=O)NCc3ccc(Cl)cc3)cc2NC1=O (centres undefined),–,–,–,–,–,–,–,–,·
COc1ccc2[nH]c(=O)c(-c3noc(-c4ccccc4)n3)cc2c1,82.0,–,–,–,65.1,–,60.1,–,–
c1cc2c3c(cccc3c1)NN=N2,–,–,–,–,–,–,·,·,·
COc1ccc(-n2nc(C(=O)NCC(=O)NCc3ccccc3OC)c3ccccc3c2=O)c(OC)c1,–,–,–,–,–,–,·,·,·
CN(C(=O)CCN1C(=O)/C(=C/c2ccccc2)SC1=S)C1CCS(=O)(=O)C1 (centres undefined),76,–,–,–,80,–,–,–,·
O=C(COC(=O)/C=C/c1ccco1)Nc1ncc(Cl)cc1Cl,57,–,–,–,–,–,56,–,–
COc1cc2c(cc1NC(=O)CSc1nc3ccccc3[nH]1)oc1ccccc12,72,–,–,–,–,–,42,–,–
CC(C)C[C@H]1CNC(=O)C(=O)N1C[C@H](C)NC(=O)Cc1ccccc1,–,–,–,–,–,–,–,–,·
CCc1ccccc1NC(=O)CNC(=O)CCc1nc2sc3c(c2c(=O)[nH]1)CCCC3,69.7,–,–,–,–,–,66.0,–,–
Cc1ccc(C(=O)CSC2=C(C#N)C(c3ccco3)CC(=O)N2)c(C)c1 (centres undefined),61,–,64,–,–,–,56,–,–
CC(=O)Nc1cc(NC(C)=O)cc(C(=O)N2CCCC3CCCCC32)c1 (centres undefined),61,–,–,–,–,–,54,–,5.7
CCC(NS(=O)(=O)c1ccc2c(c1)NC(=O)C(C)C(=O)N2)c1cccs1 (centres undefined),–,–,–,–,–,–,–,–,·
O=C(Nc1ccc2oc(-c3ccncc3)nc2c1)c1ccc2c(c1)OCCO2,100,–,–,–,–,–,–,–,·
CCC(C)NC(=O)CSc1nnc(-c2ccc(C(C)(C)C)cc2)n1C (centres undefined),–,–,–,–,–,–,·,·,·
Cc1nn(Cc2cccc(C(=O)NC(C)c3ccc(C(C)(C)C)cc3)c2)c(C)c1[N+](=O)[O-] (centres undefined),–,–,–,–,–,–,·,·,·
SMILES,Scp-1 inhibitor,LMPTP inh,DNMT1 block,STEP block,SUMO1-SIM PPI,NadD inh,Scp1 confirm,MG interference,Scp-1 Tm shift
Cc1cc(C)c2c(N)c(C(=O)c3ccc(Cl)c(Cl)c3)sc2n1,80,62,–,–,–,–,–,–,·
O=C(NCC(=O)N(Cc1cccs1)C(C(=O)NC1CCCCC1)c1ccncc1)c1ccco1 (centres undefined),52,–,–,–,–,–,–,–,·
Cc1ccc(N2C(=O)N3[C@H]4c5ccccc5OC[C@@H]4[C@@H](c4ccccc4)[C@@]3(C)C2=O)cc1,–,–,–,–,–,–,·,·,·
CN(/N=C/c1cccnc1)c1cnn(-c2ccc(F)c(Cl)c2)c(=O)c1Cl,75,–,–,–,–,–,39,–,–
CN(Cc1cnc2nc(N)nc(N)c2n1)c1ccc(C(=O)NC(CCC(=O)O)C(=O)O)cc1 (centres undefined),62,–,–,–,–,–,70,–,–
O=C(Nc1nccs1)c1ccc2nccnc2c1,51.7,–,–,–,–,–,62.6,–,–
C=CCn1c(SCC(N)=O)nc2nc3c(cc2c1=O)COC(C)(C)C3,–,–,–,–,–,–,·,·,·
CCOC(=O)C1CCCN(C(=O)c2cc(S(=O)(=O)N(C)C)ccc2N2CCCC2)C1 (centres undefined),–,–,–,–,–,–,·,·,·
CC1(O)CC(c2ccc(Cl)cc2)=NN1C(=O)c1ccc(Cl)cc1 (centres undefined),–,–,–,–,–,–,·,·,·
COc1cc(/C=C(/C#N)C(=O)Nc2ccccc2)ccc1OCc1ccc(C(=O)O)cc1,82,–,–,–,–,–,58,–,–
O=C1NC(c2ccccc2)=C(c2ccc3ccccc3n2)C(c2ccccc2)N1 (centres undefined),59,–,–,–,–,–,–,–,·
CC(CN1CCN(C)CC1)OC(=O)c1ccc(Cl)cc1 (centres undefined),–,–,–,–,–,–,·,·,·
O=C(Nc1ccccc1O)c1ccc2c(c1)C(=O)N(Cc1ccco1)C2=O,68,–,–,–,–,–,59,–,–
O=C(O)c1c[nH]c2c([N+](=O)[O-])cccc2c1=O,83,–,–,–,–,–,53,–,–
Clc1ccc(CN=C(Nc2ccccc2)NC2CCCCC2)cc1,–,–,–,–,–,–,·,·,·
CN(Cc1ccccc1)C(=O)c1ccc2c(c1)OCO2,–,–,–,–,–,–,·,·,·
O=C(N/N=C/c1ccc(-c2cccc([N+](=O)[O-])c2)o1)c1ccccc1O,74,–,–,–,–,–,77,–,9.2
CC1=NNC(=O)C1Cc1ccccc1 (centres undefined),–,–,–,–,–,–,·,·,·
N#C/C(=C\c1ccc(OCc2ccc(C(=O)O)cc2)cc1)C(=O)NCc1ccccc1,91,–,–,–,–,–,81,–,–
Cc1c(CCC(=O)O)c(=O)oc2cc(OCc3ccccc3Br)ccc12,83,–,–,–,–,–,76,–,–
CCOc1ccc(NC(=O)CNC(=O)c2ccc(OC)cc2)cc1,–,–,–,–,–,–,·,·,·
